Compound activity: PubChem, Broad Institute
The list is not random: actives were taken first. Their share in the collection is about 1.5%.
Cneo AK release: Cryptococcus neoformans lysis via adenylate kinase release; lysis activity, % at 15 µM; C. neoformans lysis, adenylate kinase release luminescence, 4 h; normalised: neutral wells 0, clomiphene wells 100; 0.2% of 360,000 active;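 active = mean lysis activity across replicates of at least 80%, whatever share of replicates individually reach that level; inactive = mean lysis activity below 80%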
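Assay system: C. neoformans cells. Amount: yeast cell density of 5 × 10^6 cells/mL. Technique: AK luminescence. Buffer or medium: YPD. Times: static 4 h at 37 °C with compound, 1 h detection. Dosing: single-point compound dose. Read-out: lysis from increased AK signal.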
SUMO Mot1 rescue: inhibitors of SUMOylation pathway: yeast Mot1-301 growth rescue. 1% of 320,000 active. S. cerevisiae Mot1-301 growth rescue, ATP luminescence, 38.5C; percent above DMSO median, 100 means doubled. growth rescue, % at 18.8 µM. AID 2716;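 active = every valid replicate shows activation above 250% relative to neutral control wells; inactive = the rest, any valid replicate at or below 250%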
Statin myotox sup: protects C2C12 myotubes from simvastatin toxicity. ATP luminescence, 48 h; scaled: DMSO 0, geranylgeraniol control 100. rescue of ATP level, % at 7.49 µM. 0.78% of 330,000 active;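 active = mean ATP rescue above about 67%, or every replicate alone reaching that limit, limit read from the data, passing the limit was not always enough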;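 note: myotubes were challenged with 10 µM simvastatin during compound exposure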
Yeast Mot1 SUMO: SUMO pathway inhibitors in yeast Mot1-301 growth; shares compounds with SUMO Mot1 rescue; AID 493004; growth activity, percent, % at 42 µM; S. cerevisiae Mot1-301 galactose growth, ATP luminescence, 24 h; -100 = growth of slx-deleted rescue strain; 2,300 tested, under 10 active;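 active = Signal drops as the depositor expects, and the fitted half-maximal dose is no more than ten times the top valid tested dose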;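 note: more negative values mean stronger growth rescue toward the control strain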
Hits are given with their value; - = inactive; ? = inconclusive; . = no result given; + = active, no number.

SMILES	Cneo AK release	SUMO Mot1 rescue	Statin myotox sup	Yeast Mot1 SUMO
O=C(Oc1ccc(C(=S)N2CCOCC2)cc1Cl)c1ccccc1F	-	-	-	.
CC1(OC(=O)CCc2ccccc2)C(=O)C=C2C=C(c3ccc(C#N)cc3)N(CCN3CCOCC3)C=C2C1=O (configuration not stated)	-	-	-	.
Cn1cnc(S(=O)(=O)N[C@@H]2CC[C@@H](CC(=O)NCC3CCCCC3)O[C@@H]2CO)c1	-	.	-	.
CCNC(=O)/C(C#N)=C/c1c(N2CCCCCC2)nc2ccccn2c1=O	-	748	-	-
C/C(O)=C(\N=Nc1cc(C)ccc1O)C(N)=O	.	+	.	-
Cc1ccc(S(=O)(=O)N(C)C[C@@H]2Oc3ccc(N(C)C)cc3CC(=O)N([C@@H](C)CO)C[C@H]2C)cc1	-	.	-	.
Nc1ccc(N2CCN(c3ccc(F)cc3)CC2)cc1	.	903.1	.	-
CCS(=O)(=O)NCC[C@H]1CC[C@H](NC(=O)C2CCCCC2)[C@@H](CO)O1	.	.	-	.
OC[C@@H]1[C@H](c2ccc(C#CC3(O)CCCC3)cc2)[C@H]2CN(Cc3cccnc3)CCCCN12	-	.	.	.
C/C(CC(=O)Nc1cccnc1)=N\NC(=O)C(C)Oc1ccc(Cl)cc1Cl (configuration not stated)	.	671.3	.	-
O=S(=O)(CCN1CCCCC1)Oc1ccc(Cl)cc1Cl	-	922	.	-
C[C@H](CO)N1C[C@H](C)[C@@H](CN(C)C(=O)Nc2ccc(C(F)(F)F)cc2)OCCCC[C@H](C)Oc2ccc(NC(=O)Nc3cccc4ccccc34)cc2C1=O	-	.	?	.
O=C(NC1CCS(=O)(=O)C1)/C(=C\c1ccc(F)cc1)NC(=O)c1ccccc1 (configuration not stated)	.	-	.	.
C/C(N)=C(/C#N)C(=O)CSc1nnc(-c2ccccc2)n1C	-	538.8	.	-
c1ccc(-c2nc(NCc3ccco3)c3ccccc3n2)nc1	-	505	.	-
Cc1ccc(S(=O)(=O)N[C@@H]2CC[C@@H](CCn3cc(C4CC4)nn3)O[C@H]2CO)cc1	-	.	-	.
O=C(CSc1nnc(CNC(=O)c2c(F)cccc2F)o1)NCCc1ccccc1	-	-	.	.
CCOc1ccccc1CN1CCNC(=O)C1CC(=O)NCCN1CCOC1=O (configuration not stated)	-	500.6	-	-
CCCCC(=O)Nc1nnc(/C=C/c2ccc(OC)cc2)s1	-	714	-	-
CN(c1ccccc1C(=O)Nc1ccc2c(c1)OCCO2)S(C)(=O)=O	-	-	-	.
O=C(C[C@H]1C=C[C@H](NC(=O)C2CC2)[C@@H](CO)O1)NCc1ccncc1	-	.	-	.
CC(C)[C@H](N)c1nnc(SCC(=O)c2ccc(Cl)cc2)o1	-	-	-	.
COCC(=O)Nc1ccc2c(c1)C(=O)N(C)[C@H]1CC[C@H](CC(=O)N3CCc4ccccc4C3)O[C@H]1CO2	-	.	-	.
CN1C(=O)/C(=C/c2ccc(OCc3ccccc3F)cc2)NC1=S	-	375.4	-	-
C[C@H](CO)N1C[C@H](C)[C@H](CN(C)C(=O)c2ccccn2)Oc2cc(C3=CCCC3)ccc2S1(=O)=O	-	.	-	.
SMILES	Cneo AK release	SUMO Mot1 rescue	Statin myotox sup	Yeast Mot1 SUMO
Cc1ccc(NC(=O)CN2CCc3cc4c(cc3C2C)OCCCO4)cc1 (configuration not stated)	-	-	-	.
COc1cc2c(cc1OC)C(c1cccc(OC)c1OC)CC(=O)N2 (configuration not stated)	-	-	-	.
O=C(Nc1ccccc1)Nc1ccc2c(c1)[C@H]1C[C@@H](CC(=O)N3CCOCC3)O[C@H](CO)[C@H]1O2	-	.	-	.
CCN(CC)CCNC(=O)c1ccc2c(c1)NC(=O)c1ccccc1S2	-	-	-	.
COc1ccc(N2CCN(CCCNC(=O)C(=O)c3c(C)[nH]c4ccccc34)CC2)cc1	-	413	-	-
CCOC(=O)Cn1c(C)c(Br)c(=O)c2cccc(C)c21	-	+	.	-
CN(C)CCCNc1oc(-c2ccccc2Cl)nc1S(=O)(=O)c1ccccc1	-	-	-	.
CCCc1ccccc1OCCNC(C)=O	-	+	-	-
COCC(=O)N(C[C@H]1N[C@@H](CO)[C@@H]1c1ccc(C2=CCCC2)cc1)C(C)C	-	.	-	.
O=S1(=O)CC(N2CCCC2)CN1C1CCCCC1 (configuration not stated)	-	.	-	.
C[C@@H]1CCCCO[C@H](CN(C)C(=O)Cc2ccccc2)[C@@H](C)CN([C@H](C)CO)C(=O)c2cc(NS(=O)(=O)c3ccc(Cl)cc3)ccc2O1	-	.	.	.
c1ccc(C(c2ccccc2)N2CCN(C(c3ccccn3)c3nnnn3C3CCCC3)CC2)cc1 (configuration not stated)	.	+	.	-
O=C(c1ccc(Br)cc1)N1CCN(c2ncccn2)CC1	-	-	-	.
COc1ccc(CN2C[C@H](C)[C@H](OC)CN(C)C(=O)c3cc(NC(=O)c4nc5ccccc5s4)ccc3OC[C@@H]2C)cc1	-	.	-	.
C[C@H](NC(=O)C[C@H]1CC[C@@H](NC(=O)Nc2ccc3c(c2)OCO3)[C@@H](CO)O1)c1ccccc1	-	.	-	.
COc1cc(C)ccc1OCCCOc1ccccc1Br	-	+	-	-
